# Bioassay records: PubChem BioAssay, several laboratories
# CHT block – inhibitors of human choline transporter CHT; Q9GZV3; CHT-expressing cells, membrane potential dye, choline response; hits give low values; B-score at 10 µM; hit rate 0.86% among 310,000; AID 488975;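 active = B-score over 3 SD under the library average, and starting fluorescence ratio not unusually high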;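 note: choline stimulus applied at its EC90 after an EC20 pre-addition; B-score computed on integrated fluorescence ratio after choline addition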
# TMEM16A inh – blocks the mouse calcium-activated chloride channel TMEM16A; AID 588511; normalized B-score (activity score, 25-100; higher = stronger inhibition) at 10 µM; hit rate 1.2% among 310,000; HEK293 TMEM16A/YFP iodide influx fluorescence, ionomycin;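 active = ratio plate-corrected score three or more library SD toward inhibition, starting fluorescence score within five deviations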;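 note: score derived from kinetic fluorescence span divided by baseline fluorescence per well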
# VIM-2 inh – blocks Pseudomonas aeruginosa VIM-2 metallo-beta-lactamase; purified VIM-2, nitrocefin hydrolysis, epi-absorbance fluorescence; inhibition, % at 5.6 µM; hit rate 0.89% among 290,000; AID 1527;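 active = inhibition above the mean of all tested compounds plus 3 SD, cutoff set per screening run, cut at about 7.5% in these data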;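 note: red hydrolysis product quenches plate fluorescence so inhibitors raise well fluorescence; 0% = enzyme with DMSO and 100% = DMSO without enzyme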
# ANO1 activ – activates or potentiates the mouse TMEM16A chloride channel. HEK293 TMEM16A/YFP-H148Q/I152L, iodide quench fluorescence; hits give low values. AID 623877. B-score at 10 µM. hit rate 0.3% among 340,000. Q8BHY3;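 active = fluorescence-ratio B-score plate-corrected deviation score at least 3 library SD below zero, with starting fluorescence score within 5 deviations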;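 note: channel opened by trigger with iodide after compound preincubation; score built on the fluorescence ratio of max minus min over baseline; more negative score means more quench and so TMEM16A activation or potentiation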
# IMP-1 inh-1 – inhibitors of Pseudomonas aeruginosa IMP-1 metallo-beta-lactamase; purified IMP-1, nitrocefin hydrolysis, epi-absorbance fluorescence; inhibition, % at 5.6 µM; hit rate 0.45% among 290,000;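 active = inhibition above the mean plus 3 SD of all compounds in the same screening run, cut at about 4.5% in these data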;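 note: 0% = IMP-1 with DMSO and 100% = DMSO wells lacking enzyme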
#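 System: purified IMP-1; amount: IMP-1 0.2 nM before substrate addition; compound: single dose, 5.6 µM; times: 25 °C, 15 min preincubation, 25 min reaction; signal: Epi-absorbance via hydrolysed-nitrocefin quenching of white-plate fluorescence, 480/530 nm, EDTA stop; benchmarks: DMSO with and without IMP-1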
# CHT allo act – allosterically activates the human high affinity choline transporter. Q9GZV3. CHT-expressing cells, membrane potential dye, choline EC20; hits give high values; LV-AA mutant CHT in HEK293 cells. B-score at 10 µM. hit rate 0.49% among 310,000. AID 488977;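 active = initial fluorescence not abnormally high and integrated response B-score, plate-corrected, over 3 SD above library mean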
# IMP-1 inh-2 – IMP-1 inhibition, counter-screen for VIM-2 inhibitors; 1,300 tested, under 10 active; inhibition, % at 5.6 µM; shares compounds with VIM-2 inh; AID 1856; purified IMP-1, nitrocefin hydrolysis, epi-absorbance fluorescence; call rule not given here;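 note: 0% = enzyme with vehicle and 100% = vehicle without enzyme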
# VIM-2 FRET inh – counter-screen for VIM-2 inhibitors: epi-absorbance artifacts via FRET | shares compounds with VIM-2 inh | purified VIM-2, CCF2 FRET substrate hydrolysis | inhibition, % at 5.6 µM | hit rate 23% among 1,300 | AID 1857;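 active = inhibition above the mean of all tested compounds plus 3 SD, cut at about 19% in these data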;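 note: 0% = VIM-2 plus DMSO and 100% = no enzyme wells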
# TEM-1 counter – TEM-1 inhibition, counter-screen for VIM-2 inhibitors | shares compounds with VIM-2 inh | Purified TEM-1, nitrocefin hydrolysis, epi-absorbance fluorescence | inhibition, % at 5.6 µM | hit rate 3% among 1,300;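 active = inhibition above that campaign's mean inhibition plus 3 SD, cut at about 0.46% in these data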;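 note: 0% = TEM-1 with DMSO and 100% = TEM-1 with 100 µM potassium clavulanate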
# Target sequence (P62593 whole entry, looked up): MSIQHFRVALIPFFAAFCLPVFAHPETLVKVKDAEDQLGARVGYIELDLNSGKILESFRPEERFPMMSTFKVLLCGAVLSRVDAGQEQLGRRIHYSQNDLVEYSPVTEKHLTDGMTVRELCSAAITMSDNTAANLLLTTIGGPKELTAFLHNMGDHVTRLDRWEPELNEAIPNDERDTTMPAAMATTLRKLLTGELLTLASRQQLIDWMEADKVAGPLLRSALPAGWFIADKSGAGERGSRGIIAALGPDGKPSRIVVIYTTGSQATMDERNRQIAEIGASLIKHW
# VIM-2 inh conf – confirmation of P. aeruginosa VIM-2 metallo-beta-lactamase inhibitors | purified VIM-2, nitrocefin hydrolysis, epi-absorbance | AID 2187 | hit rate 96% among 1,300 | inhibition, % at 5.6 µM | shares compounds with VIM-2 inh;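 active = inhibition of the VIM-2 beta-lactamase enzyme above about 11% from the earlier first-round screen, limit read from the data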;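 note: 0% = VIM-2 with DMSO and 100% = buffer wells without enzyme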
# The depositor's hits bear a star; i = inactive; nt = no result shown. This is a sample that favours compounds with a hit; in the whole collection about 3.4% have one here.
SMILES,CHT block,TMEM16A inh,VIM-2 inh,ANO1 activ,IMP-1 inh-1,CHT allo act,IMP-1 inh-2,VIM-2 FRET inh,TEM-1 counter,VIM-2 inh conf
CC(COc1cccc2ccccc12)CN1CCN(C)CC1 (stereo unspecified),i,i,21.6*,i,-2.5,i,-2.3,2.3,-6.3,48.2*
O=C(O)c1ncsc1-c1ccccc1,i,i,13.4*,i,-2.6,i,-2.3,23.9*,-0.8,16.1*
O=C(c1cc(-c2ccccc2)on1)N1CCc2ccccc2C1,i,i,-4.7,i,-0.7,i,nt,nt,nt,nt
O=C(NNC(=O)c1ccccc1OCc1ccccc1)c1ccccc1O,i,i,-2.5,i,-0.1,i,nt,nt,nt,nt
c1cn(CCCNc2ncnc3sc4c(c23)CCC4)cn1,i,i,28.2*,i,-2.4,i,-3.3,-10.1,-8.4,55.9*
COc1ccc(Nc2c3c(nc4ccccc24)CCCC3)cc1OC,i,i,16.1*,i,-3.3,i,-2.8,-1.3,-6.8,29.7*
O=C(O)c1cccc2c1C(=O)c1ccccc1-2,i,i,13.7*,i,0.0,i,-4.4,31.4*,-5.9,16.9*
O=C(O)C(C(=O)O)=C1C2CC3CC(C2)CC1C3,i,i,38.5*,i,-2.6,i,-0.7,63.7*,-3.2,48.3*
CSc1ncccc1C(=O)NC1CCN(Cc2ccccc2)CC1,i,i,-2.4,i,-1.4,i,nt,nt,nt,nt
O=C(O)c1ccc(Nc2cc(Cl)c3nonc3c2[N+](=O)[O-])cc1,i,i,0.2,i,-3.1,i,nt,nt,nt,nt
O=C(NNS(=O)(=O)c1ccc(Br)cc1)c1csnn1,nt,nt,3.2,i,-1.0,nt,nt,nt,nt,nt
COc1cc(C(=O)OCC(=O)N2CCC(Cc3ccccc3)CC2)cc(OC)c1OC,i,i,nt,i,nt,i,nt,nt,nt,nt
CN1CCN(C(=O)CCn2c(=O)c3cccn3c3cccnc32)CC1,i,i,13.6*,i,-1.2,i,-4.3,-2.0,-5.8,26.0*
CC(C)(C)c1ccc(OCC(=O)N(Cc2cccs2)C2CCS(=O)(=O)C2)cc1 (stereo unspecified),i,i,-2.3,i,-1.9,i,nt,nt,nt,nt
O=S(=O)(CCN1CCOCC1)c1ccc(OC(F)(F)F)cc1,i,i,0.3,i,-3.3,i,nt,nt,nt,nt
CC1CC(C)CN(c2ccc([N+](=O)[O-])cc2-c2nn[nH]n2)C1 (stereo unspecified),i,i,32.7*,i,-3.7,i,-1.4,61.1*,2.3*,44.6*
O=C(NCCCN1CCCC1)c1cc2c(Cl)nc3ccccc3c2s1,i,i,22.4*,i,0.1,i,-2.0,9.1,-6.6,34.8*
Cc1ccccc1C(=O)NC(=S)Nc1ccccc1N1CCCC1,i,i,15.1*,i,-4.2,i,-3.0,9.0,-7.6,4.8
O=C(O)c1ccccc1C(=O)c1cccc2ccccc12,i,i,30.6*,i,-2.5,i,-3.2,54.4*,-5.0,35.2*
C=C(c1cccc2ccccc12)P(=O)(O)O,i,i,35.0*,i,-0.4,i,-3.3,62.5*,-6.3,44.4*
CCC(C)NC(=O)c1ccc(NC(=O)C2=C(C)OCCS2)cc1 (stereo unspecified),i,i,-5.0,i,-3.4,i,nt,nt,nt,nt
C=CCOc1ccc2ccccc2c1CNn1c(C)n[nH]c1=S,i,i,16.8*,i,-1.6,i,-4.1,32.6*,-5.8,20.0*
COc1ccccc1C(=O)COC(=O)/C=C/c1ccccc1,i,i,12.5*,i,-1.9,i,-4.0,28.5*,-1.7,18.0*
